Results as given in ChEMBL document CHEMBL1124774, “Synthesis and biological activity of some derivatives of rifamycin P” (1990).

Assays:
Mycobacterium gordonae [1] = test: In vitro activity of compound against slowly growing Mycobacterium gordonae 1441; type: functional
How it was run: (§1)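 Medium was Middlebrook 7H10 agar with 2% glycerol and 10% OADC. Organisms from Loevenstein-Jensen slants were grown in 7H9 broth with 0.5% Tween and 10% OADC, adjusted to McFarland no. 1, and spotted with a multipoint inoculator. Sealed plates were incubated at 22, 30 or 37 °C for 4-20 days depending on strain.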

[2] = test system: Mycolicibacterium fortuitum; test: In vitro activity of compound against rapidly growing Mycobacterium fortuitum 1287; type: functional; how it was run: as §1
Streptococcus pneumoniae = test: In vitro antibacterial activity of compound against Streptococcus pneumoniae UC 41; type: functional
How it was run: (§2)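 Streptococcal MICs were run by twofold microdilution in Todd-Hewitt broth over 128-0.0001 µg/mL. Inoculum was 10^4 cfu/mL, with incubation at 37 °C for 18-24 h.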

[3] = test system: Mycolicibacterium fortuitum; test: In vitro activity of compound against rapidly growing Mycobacterium fortuitum 140; type: functional; how it was run: as §1
[4] = test system: Mycolicibacterium fortuitum; test: In vitro activity of compound against rapidly growing Mycobacterium fortuitum 114; type: functional; how it was run: as §1
Escherichia coli = test: In vitro antibacterial activity of compound against Escherichia coli SKF 12140; type: functional
Streptococcus pyogenes [5] = test: In vitro antibacterial activity of compound against Streptococcus pyogenes C 203 SKF 13400; type: functional; how it was run: as §2
[6] = test system: Mycolicibacterium smegmatis; test: In vitro activity of compound against rapidly growing Mycobacterium smegmatis 139; type: functional; how it was run: as §1
Enterococcus faecalis = test: In vitro antibacterial activity of compound against Streptococcus faecalis ATCC 7080.; type: functional
How it was run: (§3)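 Twofold microdilution MIC in Iso-Sensitest broth over 128-0.0001 µg/mL. Inoculum was 10^4 cfu/mL, with incubation at 37 °C for 18-24 h.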

Mycobacterium xenopi [7] = test: In vitro activity of compound against slowl growingy Mycobacterium xenopi 555; type: functional; how it was run: as §1
Staphylococcus aureus [8] = test: In vitro antibacterial activity of compound against Staphylococcus aureus Tour L 165; type: functional; how it was run: as §3
Mycobacterium marinum [9] = test: In vitro activity of compound against slowly growing Mycobacterium marinum 1388; type: functional; how it was run: as §1
[10] = test system: Mycolicibacterium fortuitum; test: In vitro activity of compound against rapidly growing Mycobacterium fortuitum 646; type: functional; how it was run: as §1
Mycobacterium marinum [11] = test: In vitro activity of compound against slowly growing Mycobacterium marinum 1390; type: functional; how it was run: as §1
Proteus vulgaris = test: In vitro antibacterial activity of compound against Proteus vulgaris X19H ATCC 881; type: functional
Mycolicibacterium phlei [12] = test: In vitro activity of compound against rapidly growing Mycobacterium phlei 1289; type: functional; how it was run: as §1
[13] = test system: Mycolicibacterium smegmatis; test: In vitro activity of compound against rapidly growing Mycobacterium smegmatis 31; type: functional; how it was run: as §1
Mycobacterium marinum [14] = test: In vitro activity of compound against slowly growing Mycobacterium marinum 1394; type: functional; how it was run: as §1
Streptococcus pyogenes [15] = test: Inhibitory concentration of compound against Streptococcus pyogenus septicemia in the mouse, administarted in OS route; type: functional
How it was run: (§4)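 Male and female CD1 mice (18-22 g) were infected ip with S. pyogenes C203, with the challenge set so untreated mice died within 48 h. Groups of five received a single treatment immediately after infection. ED50 was calculated from the percentage surviving at each dose on day 10.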

Mycobacterium avium [16] = test: Minimum inhibitory concentration of compound against 20 Mycobacterium avium complex (MAC) clinical isolates
Mycobacterium xenopi [17] = test: In vitro activity of compound against slowly growing Mycobacterium xenopi 556; type: functional; how it was run: as §1
[18] = test system: Mycobacterium scrofulaceum; test: In vitro activity of compound against slowly growing Mycobacterium scrofulaceum 1297; type: functional; how it was run: as §1
[19] = test system: Mycolicibacterium smegmatis; test: In vitro activity of compound against rapidly growing Mycobacterium smegmatis 1442; type: functional; how it was run: as §1
Mycobacterium gordonae [20] = test: In vitro activity of compound against slowly growing Mycobacterium gordonae 1294; type: functional; how it was run: as §1
[21] = test system: Mycolicibacterium fortuitum; test: In vitro activity compound against rapidly growing Mycobacterium fortuitum 1440; type: functional; how it was run: as §1
[22] = test system: Mycolicibacterium fortuitum; test: In vitro activity compound against rapidly growing Mycobacterium fortuitum 1302; type: functional; how it was run: as §1
[23] = test system: Mycobacterium scrofulaceum; test: In vitro activity of compound against slowly growing Mycobacterium scrofulaceum 1292; type: functional; how it was run: as §1
[24] = test system: Mycolicibacterium flavescens; test: In vitro activity of compound against rapidly growing Mycobacterium flavescens 1286; type: functional; how it was run: as §1
Mycobacterium xenopi [25] = test: In vitro activity of compound against slowly growing Mycobacterium xenopi 554; type: functional; how it was run: as §1
[26] = test system: Staphylococcus epidermidis; test: In vitro antibacterial activity of compound against Staphylococcus epidermidis ATCC 12228; type: functional; how it was run: as §3
[27] = test system: Mycolicibacterium fortuitum; test: In vitro activity of compound against rapidly growing Mycobacterium fortuitum 1285; type: functional; how it was run: as §1
Klebsiella pneumoniae = test: In vitro antibacterial activity of compound against Klebsiella pneumoniae ISM; type: functional
Mycobacterium marinum [28] = test: In vitro activity of compound against slowly growing Mycobacterium marinum 1447; type: functional; how it was run: as §1
Mycobacterium marinum [29] = test: In vitro activity of compound against slowly growing Mycobacterium marinum 1391; type: functional; how it was run: as §1
Neisseria gonorrhoeae = test: In vitro antibacterial activity of compound against Neisseria gonorrhoeae ISM 68/126; type: functional
[30] = test system: Mycolicibacterium fortuitum; test: In vitro activity of compound against rapidly growing Mycobacterium fortuitum 726; type: functional; how it was run: as §1
Mycolicibacterium phlei [31] = test: In vitro activity of compound against rapidly growing Mycobacterium phlei 141; type: functional; how it was run: as §1
Mycobacterium avium [32] = test: 50% inhibition of the 20 Mycobacterium (MAC) avium complex clinical isolates; type: functional
How it was run: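 Agar-dilution MICs, 2-fold dilutions over 128-0.0001 μg/mL, on Middlebrook 7H10 agar with 2% glycerol and 10% OADC. Organisms from Loevenstein-Jensen slants were grown in 7H9 broth with 0.5% Tween and 10% OADC, adjusted to McFarland no. 1, and spotted with a multipoint inoculator. Plates were sealed and incubated at 22, 30 or 37 °C for 4-20 days depending on strain.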

[33] = test system: Mycobacterium scrofulaceum; test: In vitro activity of compound against slowly growing Mycobacterium scrofulaceum 1301; type: functional; how it was run: as §1
[34] = test system: Mycobacterium scrofulaceum; test: In vitro activity of compound against slowly growing Mycobacterium scrofulaceum 1293; type: functional; how it was run: as §1
Mycobacterium marinum [35] = test: In vitro activity of compound against slowly growing Mycobacterium marinum 1393; type: functional; how it was run: as §1
[36] = test system: Mycolicibacterium fortuitum; test: In vitro activity of compound against rapidly growing Mycobacterium fortuitum 645; type: functional; how it was run: as §1
Streptococcus pyogenes [37] = test: Inhibitory concentration of compound against Streptococcus pyogenus septicemia in the mouse, administarted in subcutaneous route; type: functional; details: sc; how it was run: as §4
Mycobacterium marinum [38] = test: In vitro activity of compound against slowly growing Mycobacterium marinum 1392; type: functional; how it was run: as §1
Haemophilus influenzae = test: In vitro antibacterial activity of compound against Haemophilus influenzae ATCC 19418; type: functional
Mycobacteroides chelonae = test: In vitro activity of compound against rapidly growing Mycobacterium chelonae 1443
Mycobacterium kansasii [39] = test: In vitro activity of compound against slowly growing Mycobacterium kansasii 1299; type: functional; how it was run: as §1
Mycobacterium kansasii [40] = test: In vitro activity compound against slowly growing Mycobacterium kansasii 1291; type: functional; how it was run: as §1
[41] = test system: Mycolicibacterium flavescens; test: In vitro activity of compound against rapidly growing Mycobacterium flavescens 1284; type: functional; how it was run: as §1
Mycobacterium avium [42] = test: 90% inhibition of the 20 Mycobacterium avium complex (MAC) clinical isolates
Pseudomonas aeruginosa = test: In vitro antibacterial activity of compound against Pseudomonas aeruginosa ATCC 10145; type: functional; how it was run: as §3
Mycolicibacterium phlei [43] = test: In vitro activity of compound against rapidly growing Mycobacterium phlei 1283; type: functional; how it was run: as §1
Mycobacterium xenopi [44] = test: In vitro activity compound against slowly growing Mycobacterium xenopi 1446; type: functional; how it was run: as §1
Mycobacterium kansasii [45] = test: In vitro activity compound against slowly growing Mycobacterium kansasii 1298; type: functional; how it was run: as §1
Streptococcus pyogenes [46] = test: Minimum inhibitory concentration of compound against Streptococcus pyogenus septicemia in the mouse; type: functional
[47] = test system: Mycobacterium tuberculosis; test: In vitro antibacterial activity of compound against Mycobacterium tuberculosis H37Rv ATCC 9660; type: functional
Mycobacterium marinum [48] = test: In vitro activity of compound against slowly growing Mycobacterium marinum 1392 h; type: functional; how it was run: as §1
Staphylococcus aureus [49] = test: Activity in the murine model (OS route) of Staphylococcus aureus tour septicemia; type: functional
How it was run: (§5)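 Male and female CD1 mice (18-22 g) were infected ip with S. aureus Tour. The challenge was set so untreated mice died within 48 h. Groups were five mice, dosed once daily for 3 days starting immediately after infection. ED50 was calculated on day 10 from the percentage surviving at each dose.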

Staphylococcus aureus [50] = test: Activity in the murine model (subcutaneous route) of Staphylococcus aureus tour septicemia; type: functional; details: sc; how it was run: as §5

CCN(CC)c1nc2c(s1)c1c(O)c3c(O)c(C)c4c(c32)C(=O)C(C)(O/C=C/C(OC)C(C)C(OC(C)=O)C(C)C(O)C(C)C(O)C(C)/C=C/C=C(/C)C(=O)N1)O4 (configuration not stated)
0.032 µg/mL: MIC [23] | MIC (Mycolicibacterium phlei [31])
0.5 µg/mL: MIC (Mycobacterium avium [16]) | MIC (Mycobacterium gordonae [20]) | MIC (Neisseria gonorrhoeae) | MIC (Haemophilus influenzae)
0.25 µg/mL: MIC [24] | MIC (Mycobacterium kansasii [45])
8 µg/mL: MIC [6] | MIC [13] | MIC [19] | MIC (Pseudomonas aeruginosa)
2 µg/mL: MIC (Mycobacterium gordonae [1]) | MIC [2] | MIC (Enterococcus faecalis) | MIC (Mycobacterium marinum [9]) | MIC (Mycolicibacterium phlei [12]) | MIC [22] | MIC (Mycobacterium xenopi [25]) | MIC50 (Mycobacterium avium [32]) | MIC [33] | MIC [36] | MIC (Mycobacterium kansasii [39]) | MIC (Mycobacterium kansasii [40]) | MIC90 (Mycobacterium avium [42])
0.135 µg/mL: MIC (Streptococcus pyogenes [46])
1 µg/mL: MIC (Mycobacterium marinum [14]) | MIC (Mycobacterium marinum [28]) | MIC (Mycobacterium marinum [29]) | MIC (Mycobacterium marinum [35]) | MIC (Mycobacterium marinum [38])
0.125 µg/mL: MIC (Streptococcus pyogenes [5]) | MIC (Staphylococcus aureus [8]) | MIC [34] | MIC (Mycolicibacterium phlei [43])
1.62 mg/kg: ED50 (Streptococcus pyogenes [37])
0.063 µg/mL: MIC (Streptococcus pneumoniae) | MIC [18] | MIC [26]
1.23 mg/kg: ED50 (Streptococcus pyogenes [15])
> 128 µg/mL: MIC (Mycobacteroides chelonae)
4 µg/mL: MIC (Mycobacterium xenopi [7]) | MIC (Mycobacterium marinum [11]) | MIC (Mycobacterium xenopi [17]) | MIC (Mycobacterium xenopi [44])
32 µg/mL: MIC (Escherichia coli) | MIC [10] | MIC (Proteus vulgaris) | MIC (Klebsiella pneumoniae) | MIC [30] | MIC [41]
16 µg/mL: MIC [3] | MIC [4] | MIC [21] | MIC [27]

COC1/C=C/OC2(C)Oc3c(C)c(O)c4c(O)c(c(C=NN5CCN(C6CCCC6)CC5)c(O)c4c3C2=O)NC(=O)/C(C)=C\C=C\C(C)C(O)C(C)C(O)C(C)C(OC(C)=O)C1C (configuration not stated)
0.032 µg/mL: MIC [34]
1 µg/mL: MIC (Mycobacterium gordonae [1]) | MIC [2] | MIC50 (Mycobacterium avium [32])
0.016 µg/mL: MIC [23] | MIC (Mycolicibacterium phlei [31])
4 µg/mL: MIC [27] | MIC [33] | MIC (Mycobacterium kansasii [40])
32 µg/mL: MIC [3] | MIC [4] | MIC [10] | MIC [21] | MIC (Klebsiella pneumoniae) | MIC [41]
> 128 µg/mL: MIC (Mycobacteroides chelonae)
8 µg/mL: MIC (Pseudomonas aeruginosa)
0.25 µg/mL: MIC (Mycobacterium xenopi [7]) | MIC (Mycobacterium xenopi [25]) | MIC (Mycobacterium xenopi [44])
0.063 µg/mL: MIC (Streptococcus pneumoniae) | MIC (Streptococcus pyogenes [5]) | MIC (Staphylococcus aureus [8]) | MIC [47] | MIC [18] | MIC [26] | MIC (Mycolicibacterium phlei [43]) | MIC (Mycobacterium kansasii [45])
0.125 µg/mL: MIC (Mycobacterium marinum [9]) | MIC (Mycobacterium marinum [48]) | MIC (Mycobacterium marinum [14]) | MIC [24] | MIC (Mycobacterium marinum [28]) | MIC (Mycobacterium marinum [29]) | MIC (Mycobacterium marinum [35])
0.5 µg/mL: MIC (Mycobacterium marinum [11]) | MIC (Mycobacterium xenopi [17]) | MIC (Mycobacterium gordonae [20]) | MIC [22] | MIC (Neisseria gonorrhoeae) | MIC (Haemophilus influenzae)
2 µg/mL: MIC (Enterococcus faecalis) | MIC (Mycolicibacterium phlei [12]) | MIC [36] | MIC (Mycobacterium kansasii [39])
0.22 mg/kg: ED50 (Staphylococcus aureus [49])
0.18 mg/kg: ED50 (Staphylococcus aureus [50])
